Measured values: ChEMBL document CHEMBL1144729, “N-pyridin-3-yl- and N-quinolin-3-yl-benzamides: modulators of human vanilloid receptor 1 (TRPV1)” (Bioorg Med Chem Lett, 2008)

Tests used:
[1] = target: T1, Transient receptor potential cation channel subfamily V member 1 (Homo sapiens, UniProt Q8NER1); assay: Activity at human TRPV1 in HEK cells assessed by measuring capsaicin-induced calcium level by FLIPR technology; format: cell-based, HEK293
How it was run: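 Stably transfected hTRPV1/HEK cells plated on poly-D-lysine and used 2 days later. Loaded with Fluo-3/AM for 1 h, then given a single concentration of compound. Antagonist potency protocol taken from earlier work.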

[2] = target: T1, Transient receptor potential cation channel subfamily V member 1; assay: Displacement of [3H]RTX from human TRPV1 receptor expressed in HEK293 cells; format: cell-based
How it was run: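 Membranes from HEK293 stably expressing human TRPV1, prepared by homogenisation and differential centrifugation. Binding buffer: 20 mM Hepes pH 7.4, 5.8 mM NaCl, 320 mM sucrose, 2 mM MgCl2, 0.75 mM CaCl2, 5 mM KCl. Incubated 60 min at 37 °C with 0.3–0.6 nM [3H]-RTX. Cooled on ice, alpha-acid glycoprotein added, pellet counted by scintillation. Nonspecific binding defined with 200 nM unlabeled RTX.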

Rattus norvegicus = assay: Reversal of CFA-induced thermal hyperalgesia in Sprague-Dawley rat at 30 mg/kg, po; format: functional
How it was run: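 Thermal hyperalgesia induced by CFA injection in Sprague–Dawley rats. Radiant-heat withdrawal latency measured on a warm glass surface after about 10 min acclimation, before and 24 h after CFA. Single oral dose given, latencies reassessed at 100 min post-dose and compared with vehicle. Analysis by two-way ANOVA with Bonferroni post hoc test, p < 0.05.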

[3] = Metabolic stability in human liver microsomes after 15 mins; format: ADME, Microsome; conditions: read-out: Stability
How it was run: (§1)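 Compound incubated with rat or human liver microsomes. Percent of parent remaining measured after 15 min.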

[4] = Oral bioavailability in Sprague-Dawley rat; format: ADME, organism-based; conditions: in vivo
How it was run: (§2)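 Pharmacokinetics measured in male Sprague–Dawley rats after intravenous and oral dosing.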

[5] = Metabolic stability in rat liver microsomes after 15 mins; format: ADME, Microsome; conditions: read-out: Stability; how it was run: as §1
[6] = Elimination half life in Sprague-Dawley rat; format: ADME, organism-based; conditions: in vivo; how it was run: as §2
[7] = Clearance in Sprague-Dawley rat; format: ADME, organism-based; conditions: in vivo; how it was run: as §2

T1 sequence (Q8NER1 whole entry): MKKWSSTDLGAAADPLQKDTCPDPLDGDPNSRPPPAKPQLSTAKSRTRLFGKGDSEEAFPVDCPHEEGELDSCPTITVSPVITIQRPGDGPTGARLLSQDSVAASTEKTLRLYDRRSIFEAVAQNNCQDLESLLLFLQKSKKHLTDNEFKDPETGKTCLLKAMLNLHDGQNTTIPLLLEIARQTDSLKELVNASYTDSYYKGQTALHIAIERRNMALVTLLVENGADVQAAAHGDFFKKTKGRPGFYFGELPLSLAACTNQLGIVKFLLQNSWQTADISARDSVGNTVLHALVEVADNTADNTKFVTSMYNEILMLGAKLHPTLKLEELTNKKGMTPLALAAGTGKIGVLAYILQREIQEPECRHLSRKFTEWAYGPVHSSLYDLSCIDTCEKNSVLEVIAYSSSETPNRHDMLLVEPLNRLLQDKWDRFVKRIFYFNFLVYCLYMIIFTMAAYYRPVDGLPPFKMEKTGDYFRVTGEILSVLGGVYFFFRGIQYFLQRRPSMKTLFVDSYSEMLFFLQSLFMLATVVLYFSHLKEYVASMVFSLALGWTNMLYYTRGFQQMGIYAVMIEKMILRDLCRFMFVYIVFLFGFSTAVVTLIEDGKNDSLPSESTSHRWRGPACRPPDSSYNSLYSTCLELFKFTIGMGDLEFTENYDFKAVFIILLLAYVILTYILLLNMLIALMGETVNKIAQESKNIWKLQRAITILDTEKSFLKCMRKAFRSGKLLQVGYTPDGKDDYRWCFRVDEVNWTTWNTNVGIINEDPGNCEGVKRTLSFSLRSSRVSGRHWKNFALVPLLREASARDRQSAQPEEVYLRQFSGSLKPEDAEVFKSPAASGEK

SMILES | IC50 [1] | Ki [2] | EC50 [1] | other results
CCCCN(C)c1ccc(C(=O)Nc2cnc3ccccc3c2)cc1 | 66 nM | – | – | –
CCCCc1ccc(C(=O)Nc2cnc3ccccc3c2)cc1 | 230 nM | 53 nM | – | –
CCCCCc1ccc(CC(=O)Nc2cccnc2)cc1 | – | 7260 nM | > 5000 nM | –
CN(CC1CCCCC1)c1ccc(C(=O)Nc2cnc3ccccc3c2)cc1 | 170 nM | 16 nM | – | –
CCCCCCCc1ccc(C(=O)Nc2cnc3ccccc3c2)cc1 | > 30000 nM | 3520 nM | – | –
CN(c1ccc(C(=O)Nc2cnc3ccccc3c2)cc1)C1CCCCC1 | – | – | – | Activity (Rattus norvegicus): > 80%; remaining at 0.25 h [3]: 25%; bioavailability [4]: 70%; remaining at 0.25 h [5]: 45%; half-life [6]: 1.67 h; clearance [7]: 20 mL/min/kg

Now from value to molecule, other results behind:

IC50 [1] | Ki [2] | EC50 [1] | SMILES | other results
– | 15 nM | – | CCCCCCCCN(C)c1ccc(C(=O)Nc2cnc3ccccc3c2)cc1 | –
– | 607 nM | > 30000 nM | CCCCCCCCCCc1ccc(C(=O)Nc2cccnc2)cc1 | –
130 nM | 60 nM | – | CCCc1ccc(C(=O)Nc2cnc3ccccc3c2)cc1 | –
– | > 3000 nM | > 5000 nM | CCCCCc1ccc(NC(=O)c2cccnc2)cc1 | –
